According to the M2OR odorant receptor database:
Substitutions are numbered along the chain they refer to.

Assays:
Conditions in all cases: stereoisomer not certain
OR11H12 (Homo sapiens) = molecular target: T1, OR11H12 (Homo sapiens) (UniProt B2RN74)
T1 sequence (whole entry): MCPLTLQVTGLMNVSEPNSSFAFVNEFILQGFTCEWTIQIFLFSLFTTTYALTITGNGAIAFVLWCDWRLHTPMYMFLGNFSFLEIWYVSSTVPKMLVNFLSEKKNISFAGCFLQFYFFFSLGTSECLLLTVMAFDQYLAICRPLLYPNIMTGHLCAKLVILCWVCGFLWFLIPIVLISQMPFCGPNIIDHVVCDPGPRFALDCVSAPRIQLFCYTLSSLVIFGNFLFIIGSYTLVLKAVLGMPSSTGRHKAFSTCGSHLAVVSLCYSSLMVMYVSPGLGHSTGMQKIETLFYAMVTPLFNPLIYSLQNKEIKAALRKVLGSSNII
In short: (§1)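 Assay methods differ from source to source, frequently being transient luciferase assays in mammalian cell lines. For each receptor–molecule pair, the label responsive (active) applies when the original authors judged the measured signal statistically different from baseline, and non-responsive (inactive) applies otherwise.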

OR11H2 (Homo sapiens) = molecular target: T2, OR11H2 (Homo sapiens) (UniProt Q8NH07)
T2 sequence (whole entry): T1 sequence (whole entry) with Q7H, T33S, T49I, W68R, C156Y, M181K, R199L, S269P
In short: as §1

OR11H4 (Homo sapiens) = molecular target: T3, OR11H4 (Homo sapiens) (UniProt Q8NGC9)
T3 sequence (whole entry): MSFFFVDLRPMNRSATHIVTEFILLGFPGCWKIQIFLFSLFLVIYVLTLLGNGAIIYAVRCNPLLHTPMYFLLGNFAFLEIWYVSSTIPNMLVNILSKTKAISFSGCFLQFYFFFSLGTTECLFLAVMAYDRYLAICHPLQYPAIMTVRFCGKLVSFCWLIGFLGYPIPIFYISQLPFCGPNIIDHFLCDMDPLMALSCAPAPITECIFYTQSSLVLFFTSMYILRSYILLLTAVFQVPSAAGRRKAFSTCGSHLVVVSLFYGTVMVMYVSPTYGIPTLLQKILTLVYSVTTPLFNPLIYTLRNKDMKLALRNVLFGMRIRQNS
In short: as §1

OR11H6 (Homo sapiens) = molecular target: T4, OR11H6 (Homo sapiens) (UniProt Q8NGC7)
T4 sequence (whole entry): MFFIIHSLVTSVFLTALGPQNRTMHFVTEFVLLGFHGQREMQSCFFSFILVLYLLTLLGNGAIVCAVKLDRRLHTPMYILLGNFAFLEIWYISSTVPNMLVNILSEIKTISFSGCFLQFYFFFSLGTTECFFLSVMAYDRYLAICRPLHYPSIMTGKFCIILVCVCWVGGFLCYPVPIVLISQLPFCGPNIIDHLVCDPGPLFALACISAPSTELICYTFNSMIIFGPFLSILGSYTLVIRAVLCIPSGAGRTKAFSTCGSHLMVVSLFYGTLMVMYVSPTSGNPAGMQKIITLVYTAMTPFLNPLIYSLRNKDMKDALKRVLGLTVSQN
In short: as §1

OR11H7 (Homo sapiens) = OR11H7 (Homo sapiens) (UniProt Q8NGC8)
Sequence of OR11H7 (Homo sapiens) (Q8NGC8 whole entry): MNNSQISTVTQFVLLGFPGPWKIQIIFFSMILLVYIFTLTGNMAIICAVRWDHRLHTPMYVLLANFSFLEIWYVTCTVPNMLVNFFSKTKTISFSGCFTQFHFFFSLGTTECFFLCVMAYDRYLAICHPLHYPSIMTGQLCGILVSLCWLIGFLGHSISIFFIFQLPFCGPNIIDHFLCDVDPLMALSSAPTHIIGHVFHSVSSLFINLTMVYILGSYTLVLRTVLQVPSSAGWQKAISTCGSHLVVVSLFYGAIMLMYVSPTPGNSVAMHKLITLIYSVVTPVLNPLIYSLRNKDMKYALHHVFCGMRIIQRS
In short: as §1

OR11L1 (Homo sapiens) = molecular target: T5, OR11L1 (Homo sapiens) (UniProt Q8NGX0)
T5 sequence (whole entry): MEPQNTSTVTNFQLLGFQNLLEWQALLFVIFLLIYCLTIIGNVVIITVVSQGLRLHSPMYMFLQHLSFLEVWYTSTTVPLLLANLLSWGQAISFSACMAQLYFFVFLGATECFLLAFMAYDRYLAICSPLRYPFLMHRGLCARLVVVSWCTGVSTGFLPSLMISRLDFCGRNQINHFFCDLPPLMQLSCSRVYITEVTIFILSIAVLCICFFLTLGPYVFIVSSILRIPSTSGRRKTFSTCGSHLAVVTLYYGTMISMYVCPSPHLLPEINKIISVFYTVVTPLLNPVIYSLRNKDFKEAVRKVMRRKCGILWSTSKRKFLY
In short: as §1

OR12D1 (Homo sapiens) = OR12D1 (Homo sapiens) (UniProt P0DN82)
Sequence of OR12D1 (Homo sapiens) (P0DN82 as listed by the source): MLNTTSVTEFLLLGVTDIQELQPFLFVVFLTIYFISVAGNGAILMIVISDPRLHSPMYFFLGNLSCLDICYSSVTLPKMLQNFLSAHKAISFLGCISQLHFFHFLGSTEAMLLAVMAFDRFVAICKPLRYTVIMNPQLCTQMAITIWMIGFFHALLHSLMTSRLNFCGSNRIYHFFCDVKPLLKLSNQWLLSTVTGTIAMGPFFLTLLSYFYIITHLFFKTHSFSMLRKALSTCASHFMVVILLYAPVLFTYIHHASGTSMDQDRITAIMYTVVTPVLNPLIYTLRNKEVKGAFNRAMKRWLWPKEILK
In short: as §1

OR12D2 (Homo sapiens) = molecular target: T6, OR12D2 (Homo sapiens) (UniProt P58182)
T6 sequence (whole entry): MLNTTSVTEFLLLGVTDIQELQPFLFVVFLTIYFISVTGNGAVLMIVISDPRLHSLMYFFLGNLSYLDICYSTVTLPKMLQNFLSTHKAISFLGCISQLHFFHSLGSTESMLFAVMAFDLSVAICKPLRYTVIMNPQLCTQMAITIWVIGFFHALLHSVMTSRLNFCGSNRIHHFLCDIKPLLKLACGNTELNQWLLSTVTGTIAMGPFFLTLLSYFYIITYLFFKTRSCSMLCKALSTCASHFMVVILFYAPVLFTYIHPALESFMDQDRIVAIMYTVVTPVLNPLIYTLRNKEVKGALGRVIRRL
In short: as §1

OR12D3 (Homo sapiens) = molecular target: T7, OR12D3 (Homo sapiens) (UniProt Q9UGF7)
T7 sequence (whole entry): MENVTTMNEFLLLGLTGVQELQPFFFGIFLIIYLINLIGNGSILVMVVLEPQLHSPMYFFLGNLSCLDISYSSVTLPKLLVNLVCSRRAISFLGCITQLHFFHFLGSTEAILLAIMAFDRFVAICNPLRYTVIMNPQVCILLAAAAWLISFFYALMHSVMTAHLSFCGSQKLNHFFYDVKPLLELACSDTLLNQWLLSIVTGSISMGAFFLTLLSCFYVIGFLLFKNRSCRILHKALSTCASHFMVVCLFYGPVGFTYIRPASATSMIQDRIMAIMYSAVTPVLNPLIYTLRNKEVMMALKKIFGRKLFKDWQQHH
In short: as §1

OR13A1 (Homo sapiens) = molecular target: T8, OR13A1 (Homo sapiens) (UniProt Q8NGR1)
T8 sequence (whole entry): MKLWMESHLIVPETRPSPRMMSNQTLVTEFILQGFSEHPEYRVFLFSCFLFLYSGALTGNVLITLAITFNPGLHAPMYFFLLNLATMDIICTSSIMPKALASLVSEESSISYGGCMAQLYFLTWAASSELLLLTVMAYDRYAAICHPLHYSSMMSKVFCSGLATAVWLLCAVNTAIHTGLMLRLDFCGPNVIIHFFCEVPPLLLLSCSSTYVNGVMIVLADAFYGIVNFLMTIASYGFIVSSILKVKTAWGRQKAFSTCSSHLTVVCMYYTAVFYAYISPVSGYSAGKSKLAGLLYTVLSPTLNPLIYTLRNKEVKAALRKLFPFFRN
In short: as §1

OR13C2 (Homo sapiens) = molecular target: T9, OR13C2 (Homo sapiens) (UniProt Q8NGS9)
T9 sequence (whole entry): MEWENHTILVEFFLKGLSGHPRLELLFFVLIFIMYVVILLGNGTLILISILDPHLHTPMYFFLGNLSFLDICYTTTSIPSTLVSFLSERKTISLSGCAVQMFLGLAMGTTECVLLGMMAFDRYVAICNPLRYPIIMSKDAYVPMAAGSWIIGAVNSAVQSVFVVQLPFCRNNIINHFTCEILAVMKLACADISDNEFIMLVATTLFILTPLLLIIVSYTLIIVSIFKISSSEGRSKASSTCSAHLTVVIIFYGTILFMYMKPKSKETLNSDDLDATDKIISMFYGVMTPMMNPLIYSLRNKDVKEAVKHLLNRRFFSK
In short: as §1

OR13C3 (Homo sapiens) = molecular target: T10, OR13C3 (Homo sapiens) (UniProt Q8NGS6)
T10 sequence (whole entry): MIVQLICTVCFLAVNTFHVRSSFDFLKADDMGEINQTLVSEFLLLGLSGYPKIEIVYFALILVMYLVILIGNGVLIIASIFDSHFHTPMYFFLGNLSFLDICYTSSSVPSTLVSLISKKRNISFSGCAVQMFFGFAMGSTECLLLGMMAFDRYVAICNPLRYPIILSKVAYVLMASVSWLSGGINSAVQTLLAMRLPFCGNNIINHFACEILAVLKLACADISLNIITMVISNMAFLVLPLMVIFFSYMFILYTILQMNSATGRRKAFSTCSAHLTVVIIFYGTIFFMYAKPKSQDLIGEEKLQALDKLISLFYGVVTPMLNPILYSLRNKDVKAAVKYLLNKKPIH
In short: as §1

OR13C4 (Homo sapiens) = molecular target: T11, OR13C4 (Homo sapiens) (UniProt Q8NGS5)
T11 sequence (whole entry): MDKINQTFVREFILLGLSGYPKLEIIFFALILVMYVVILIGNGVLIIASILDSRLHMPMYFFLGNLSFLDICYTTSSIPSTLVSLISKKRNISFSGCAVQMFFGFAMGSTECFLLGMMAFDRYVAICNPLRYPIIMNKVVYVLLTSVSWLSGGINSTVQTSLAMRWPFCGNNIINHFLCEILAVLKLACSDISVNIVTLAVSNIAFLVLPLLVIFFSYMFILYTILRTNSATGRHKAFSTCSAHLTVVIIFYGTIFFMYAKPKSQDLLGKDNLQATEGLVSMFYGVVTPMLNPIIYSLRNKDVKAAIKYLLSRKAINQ
In short: as §1

OR13C5 (Homo sapiens) = molecular target: T12, OR13C5 (Homo sapiens) (UniProt Q8NGS8)
T12 sequence (whole entry): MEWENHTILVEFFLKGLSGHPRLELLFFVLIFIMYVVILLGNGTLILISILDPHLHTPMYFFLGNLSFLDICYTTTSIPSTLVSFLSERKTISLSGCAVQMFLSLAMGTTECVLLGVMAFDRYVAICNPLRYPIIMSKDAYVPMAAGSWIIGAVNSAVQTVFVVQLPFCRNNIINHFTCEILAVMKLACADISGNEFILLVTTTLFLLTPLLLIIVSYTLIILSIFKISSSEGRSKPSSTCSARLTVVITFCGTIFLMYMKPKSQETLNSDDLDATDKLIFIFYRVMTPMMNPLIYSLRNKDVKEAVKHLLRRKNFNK
In short: as §1

OR13C7 (Homo sapiens) = OR13C7 (Homo sapiens) (UniProt P0DN81)
Sequence of OR13C7 (Homo sapiens) (P0DN81 whole entry): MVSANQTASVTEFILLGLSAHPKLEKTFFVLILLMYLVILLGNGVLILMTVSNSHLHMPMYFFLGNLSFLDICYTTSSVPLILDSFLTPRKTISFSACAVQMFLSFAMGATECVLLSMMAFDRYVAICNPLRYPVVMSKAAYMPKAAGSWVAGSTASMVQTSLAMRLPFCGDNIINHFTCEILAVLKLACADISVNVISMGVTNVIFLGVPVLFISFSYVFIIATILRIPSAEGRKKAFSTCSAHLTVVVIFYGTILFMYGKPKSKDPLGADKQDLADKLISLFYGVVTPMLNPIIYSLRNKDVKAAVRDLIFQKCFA
In short: as §1

OR13C8 (Homo sapiens) = molecular target: T13, OR13C8 (Homo sapiens) (UniProt Q8NGS7)
T13 sequence (whole entry): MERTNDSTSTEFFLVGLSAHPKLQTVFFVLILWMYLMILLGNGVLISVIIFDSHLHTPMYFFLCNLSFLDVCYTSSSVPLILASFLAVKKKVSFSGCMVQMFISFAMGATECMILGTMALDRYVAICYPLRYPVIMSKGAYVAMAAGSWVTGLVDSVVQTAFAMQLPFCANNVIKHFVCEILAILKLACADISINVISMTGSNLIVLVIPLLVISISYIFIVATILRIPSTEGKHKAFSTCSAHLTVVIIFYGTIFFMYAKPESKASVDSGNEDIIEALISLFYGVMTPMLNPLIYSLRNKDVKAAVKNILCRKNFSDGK
In short: as §1

OR13C9 (Homo sapiens) = molecular target: T14, OR13C9 (Homo sapiens) (UniProt Q8NGT0)
T14 sequence (whole entry): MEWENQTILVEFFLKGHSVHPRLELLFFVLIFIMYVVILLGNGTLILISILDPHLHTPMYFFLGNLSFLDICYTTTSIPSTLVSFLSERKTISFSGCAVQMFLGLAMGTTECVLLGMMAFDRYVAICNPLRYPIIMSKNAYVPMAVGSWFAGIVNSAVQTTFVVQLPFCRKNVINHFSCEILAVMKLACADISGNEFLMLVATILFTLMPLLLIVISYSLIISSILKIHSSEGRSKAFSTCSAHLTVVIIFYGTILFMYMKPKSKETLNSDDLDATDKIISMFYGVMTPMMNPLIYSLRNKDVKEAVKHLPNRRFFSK
In short: as §1

OR13D1 (Homo sapiens) = molecular target: T15, OR13D1 (Homo sapiens) (UniProt Q8NGV5)
T15 sequence (whole entry): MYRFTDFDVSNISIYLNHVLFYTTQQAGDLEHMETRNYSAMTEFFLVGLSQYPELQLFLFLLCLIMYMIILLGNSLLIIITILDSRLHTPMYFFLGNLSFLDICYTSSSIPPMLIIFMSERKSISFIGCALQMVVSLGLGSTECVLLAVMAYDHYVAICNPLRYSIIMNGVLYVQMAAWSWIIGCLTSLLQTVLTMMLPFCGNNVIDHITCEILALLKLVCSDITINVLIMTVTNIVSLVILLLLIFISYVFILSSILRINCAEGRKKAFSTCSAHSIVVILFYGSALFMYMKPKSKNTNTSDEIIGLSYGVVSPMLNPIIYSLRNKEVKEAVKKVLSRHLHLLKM
In short: as §1

OR13F1 (Homo sapiens) = molecular target: T16, OR13F1 (Homo sapiens) (UniProt Q8NGS4)
T16 sequence (whole entry): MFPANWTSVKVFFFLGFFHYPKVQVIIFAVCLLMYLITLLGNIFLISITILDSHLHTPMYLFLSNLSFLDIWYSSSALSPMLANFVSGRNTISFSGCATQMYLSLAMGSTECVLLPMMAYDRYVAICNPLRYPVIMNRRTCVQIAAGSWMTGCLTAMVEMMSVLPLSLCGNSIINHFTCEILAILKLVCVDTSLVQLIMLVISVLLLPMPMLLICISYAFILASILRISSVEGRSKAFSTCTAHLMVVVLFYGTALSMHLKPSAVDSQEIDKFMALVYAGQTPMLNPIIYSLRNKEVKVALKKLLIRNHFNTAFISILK
In short: as §1

OR13G1 (Homo sapiens) = molecular target: T17, OR13G1 (Homo sapiens) (UniProt Q8NGZ3)
T17 sequence (whole entry): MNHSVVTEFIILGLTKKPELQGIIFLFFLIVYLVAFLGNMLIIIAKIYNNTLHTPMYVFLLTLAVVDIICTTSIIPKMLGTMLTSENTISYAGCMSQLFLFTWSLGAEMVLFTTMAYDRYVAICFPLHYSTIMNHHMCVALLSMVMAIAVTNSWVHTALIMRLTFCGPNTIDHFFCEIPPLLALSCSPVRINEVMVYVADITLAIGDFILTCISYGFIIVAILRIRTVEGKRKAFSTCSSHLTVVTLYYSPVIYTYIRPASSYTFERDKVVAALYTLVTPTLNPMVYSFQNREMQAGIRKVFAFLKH
In short: as §1

Measured: odorant receptor agonist call

CC1CCCCCCCCCCCCC(=O)C1 (stereo not given)
inactive: OR11H12 (Homo sapiens) | OR11H2 (Homo sapiens) | OR11H4 (Homo sapiens) | OR11H6 (Homo sapiens) | OR11H7 (Homo sapiens) | OR11L1 (Homo sapiens) | OR12D1 (Homo sapiens) | OR12D2 (Homo sapiens) | OR12D3 (Homo sapiens) | OR13A1 (Homo sapiens) | OR13C2 (Homo sapiens) | OR13C3 (Homo sapiens) | OR13C4 (Homo sapiens) | OR13C5 (Homo sapiens) | OR13C7 (Homo sapiens) | OR13C8 (Homo sapiens) | OR13C9 (Homo sapiens) | OR13D1 (Homo sapiens) | OR13F1 (Homo sapiens) | OR13G1 (Homo sapiens)
